{"source": "paper PMC8052301", "about": "(Biochemical and biophysical research communications, 2021)", "molecules": {"B1": {"name": "HS-Bok: bacterially expressed, His-sumo (HS) tagged mouse Bok (protein, UniProt O35425 1-213, looked up)", "Bcl-2-related ovarian killer …": "MEVLRRSSVFAAEIMDAFDRSPTDKELVAQAKALGREYVHARLLRAGLSWSAPERASPAPGGRLAEVCTVLLRLGDELEQIRPSVYRNVARQLHIPLQSEPVVTDAFLAVAGHIFSAGITWGKVVSLYSVAAGLAVDCVRQAQPAMVHALVDCLGEFVRKTLATWLRRRGGWTDVLKCVVSTDPGFRSHWLVATLCSFGRFLKAAFFLLLPER", "modifications": "His-SUMO tag"}, "B2": {"name": "3F-Bok^WT: Bok from mouse tagged at the N-terminus with a 3xFlag epitope (protein)", "chain": "B1 Bcl-2-related ovarian killer …", "modifications": "left off: 3xFlag, N-terminal, kept"}, "B3": {"name": "3F-Bok^ΔTM: contains amino acids 1-187 of Bok (protein)", "chain": "MEVLRRSSVFAAEIMDAFDRSPTDKELVAQAKALGREYVHARLLRAGLSWSAPERASPAPGGRLAEVCTVLLRLGDELEQIRPSVYRNVARQLHIPLQSEPVVTDAFLAVAGHIFSAGITWGKVVSLYSVAAGLAVDCVRQAQPAMVHALVDCLGEFVRKTLATWLRRRGGWTDVLKCVVSTDPGFR", "modifications": "left off: 3xFlag, N-terminal, kept"}}, "key": {"3F-Bok^WT": {"test_system": "3F-Bok^WT", "test": "Anti-HA IP of IP3R1-HA constructs and co-IP of 3F-Bok^WT from HEK-3KO cells", "format": "cell-based, mouse", "conditions": "IP3R1-HA and 3F-Bok co-transfected, immunoblot", "how_it_was_run": "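Cotransfection uses full-length C-terminally HA-tagged mouse IP3R1 and N-terminally 3xFlag-tagged mouse Bok, with 1-2 μg cDNA and PEI, in HEK-3KO cells seeded at 6-8x10^5/well and transfected ~24 h later. Rabbit anti-HA precipitates from lysates. Blots of precipitates and inputs are probed with mouse anti-HA and anti-Bok, with p97 as input loading control. Detection is by ECL after SDS-PAGE and nitrocellulose transfer.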"}, "HS-Bok": {"target": "T1, HS-Bok (Mus musculus, UniProt O35425)", "T1 sequence (O35425 1-213)": "B1 Bcl-2-related ovarian killer …", "test": "Fluorescence polarization", "format": "binding", "conditions": "FP, PBS pH 7.4 / 0.1% BSA"}, "IP3R1": {"test_system": "IP3R1", "conditions": "ref [3]; cited from earlier work"}, "HS-HA": {"test_system": "HS-HA", "test": "FP of FITC-conjugated peptide with negative control HS-HA", "format": "binding", "conditions": "PBS pH 7.4 / 0.1% BSA, FITC-IP3R1^1898-1940"}, "HEK-3KO cells": {"test_system": "HEK-3KO cells", "test": "Cellular fractionation into cytosol and crude membrane, immunoblot", "format": "cell-based", "conditions": "for localization, expressed alone: cytosol / membrane fractions; for localization on co-expression of IP3R1-HA^WT and 3F-Bok^WT: IP3R1-HA^WT and 3F-Bok^WT co-expressed", "how_it_was_run": "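HEK-3KO cells are PEI-transfected (1-2 μg cDNA) with tagged mouse constructs, harvested in ice-cold homogenization buffer and sonicated. They are then spun at 20,000xg for 60 min at 4°C. The supernatant gives the cytosol fraction, and the pellet, resuspended in buffer, gives crude membranes. Fractions go through SDS-PAGE and ECL immunoblot, with transaldolase as the cytosol marker and Hrd1 as the membrane marker.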"}, "3F-Bok^ΔTM": {"test_system": "3F-Bok^ΔTM", "test": "Anti-HA IP and co-IP of TM domain-lacking constructs from HEK-3KO cells", "format": "cell-based, mouse", "conditions": "immunoblot", "how_it_was_run": "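HEK-3KO cells (6-8x10^5/well) are transfected ~24 h after seeding with 1-2 μg cDNA using PEI. Constructs are mouse IP3R1 with a C-terminal HA tag, truncated to aa 1-2264, and mouse Bok with an N-terminal 3xFlag tag, truncated to aa 1-187. Lysates are immunoprecipitated with rabbit anti-HA. Samples are heated (37°C 30 min or boiled 5 min), run on SDS-PAGE, blotted to nitrocellulose and detected by ECL. p97 is the input loading control.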"}, "[1]": {"target": "FITC-IP3R1^1898-1929 (mouse) (UniProt P11881)", "test": "fluorescence polarisation"}, "[2]": {"target": "FITC-IP3R1^1898-1940 (mouse) (UniProt P11881)", "test": "fluorescence polarisation"}, "[3]": {"target": "FITC-IP3R1^1904-1940 (mouse) (UniProt P11881)", "test": "fluorescence polarisation"}, "HS-IP3R1": {"test_system": "HS-IP3R1", "format": "binding, mouse", "conditions": "PBS / 0.1% BSA, 16h at 4°C, anti-IP3R1^1884-1903 IP, immunoblot", "how_it_was_run": "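His-SUMO-tagged mouse Bok and IP3R1 fragments, plus an HA-tag control, are expressed in E. coli BL21-CodonPlus(DE3)-RIPL. Cells are grown at 37°C to OD600 ~0.6, then induced with 1 mM IPTG for ~18 h at 16°C. Protein is purified on Ni-NTA in pH 7.4 phosphate buffer and eluted with 400 mM imidazole. Mixtures are immunoprecipitated with rabbit anti-IP3R1 (aa 1884-1903) and probed by immunoblot.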"}}, "note": "Ends that are not written are not given here. * marks the point of attachment. FITC = O=C1OC2(c3ccc(O)cc3Oc3cc(O)ccc32)c2ccc(NC(=S)*)cc21; Ahx = NCCCCCC(=O)O", "data": [{"molecule": "IP3R1-HA^Δ1916-1917: IP3R1-HA deletion mutant, Bok binding-deficient", "values": [{"measurement": "co-IP of 3F-Bok^WT", "setting": "3F-Bok^WT", "result": "failed to co-IP 3F-Bok^WT"}]}, {"molecule": "FITC-IP3R1^1907-1921: shorter peptide which encompasses just the ANCHOR2 \"peak\" shown in Figure 1C (ITEEVRDQLLEASAA; also: FITC-conjugated, position not given here)", "values": [{"measurement": "binding to HS-Bok (in words)", "setting": "HS-Bok", "result": "does not bind to HS-Bok at all"}]}, {"molecule": "Bcl-xL: Bcl-2 family protein reported to interact with IP3Rs", "values": [{"measurement": "strength of interaction with IP3R1 relative to Bok", "setting": "IP3R1", "result": "much less strongly than Bok"}]}, {"molecule": "{FITC-Ahx}-KKAKEPTTQITEEVRDQLLEASAATRKAFTTFRREADPDDHYQ (N-terminus assumed) [FITC-IP3R1^1898-1940]", "values": [{"measurement": "binding to HS-HA (in words)", "setting": "HS-HA", "result": "but not negative control HS-HA"}, {"measurement": "binding to HS-Bok (in words)", "setting": "HS-Bok", "result": "bound with high affinity"}]}, {"molecule": "IP3R1-HA^ΔTM, Δ1916-1917: lacks TM domains and the ability to bind Bok", "values": [{"measurement": "localization upon co-transfection of 3F-Bok^WT", "setting": "HEK-3KO cells", "result": "an effect not seen"}]}, {"molecule": "IP3R1-HA^ΔTM: contains amino acids 1-2264 of IP3R1", "values": [{"measurement": "localization upon co-transfection of 3F-Bok^WT", "setting": "HEK-3KO cells", "result": "becomes more membrane-associated"}, {"measurement": "localization, expressed alone", "setting": "HEK-3KO cells", "result": "predominantly cytosolic"}, {"measurement": "co-IP of cytosolic 3F-Bok^ΔTM and IP3R1-HA^ΔTM", "setting": "3F-Bok^ΔTM", "result": "strongly co-IP"}]}, {"molecule": "IP3R1-HA^Δ1909-1941: IP3R1-HA construct with the largest deletion", "values": [{"measurement": "co-IP of 3F-Bok^WT", "setting": "3F-Bok^WT", "result": "did not co-IP 3F-Bok^WT"}]}, {"molecule": "IP3R1-HA^Δ1920-1921: IP3R1-HA deletion mutant", "values": [{"measurement": "co-IP of 3F-Bok^WT", "setting": "3F-Bok^WT", "result": "failed to co-IP 3F-Bok^WT"}]}, {"molecule": "IP3R1-HA^WT: mouse IP3R1 tagged at the C-terminus with an HA epitope", "values": [{"measurement": "localization on co-expression of IP3R1-HA^WT and 3F-Bok^WT", "setting": "HEK-3KO cells", "result": "the same localization is maintained"}, {"measurement": "localization, expressed alone", "setting": "HEK-3KO cells", "result": "localize completely to membranes"}, {"measurement": "co-IP of 3F-Bok^WT", "setting": "3F-Bok^WT", "result": "allowed for efficient co-IP of 3F-Bok^WT"}]}, {"molecule": "Bcl-2: Bcl-2 family protein reported to interact with IP3Rs", "values": [{"measurement": "strength of interaction with IP3R1 relative to Bok", "setting": "IP3R1", "result": "much less strongly than Bok"}]}, {"molecule": "IP3R1-HA^Δ1917: IP3R1-HA deletion mutant", "values": [{"measurement": "co-IP of 3F-Bok^WT", "setting": "3F-Bok^WT", "result": "failed to co-IP 3F-Bok^WT"}]}, {"molecule": "HS-Bok (from UniProt O35425 1-213) (natural protein)", "values": [{"measurement": "Kd", "setting": "[1]", "result": 265, "unit": "nM"}, {"measurement": "Kd", "setting": "[2]", "result": 64, "unit": "nM"}, {"measurement": "Kd", "setting": "[3]", "result": 398, "unit": "nM"}]}, {"molecule": "B1", "values": [{"measurement": "co-IP with HS-IP3R1", "setting": "HS-IP3R1", "result": "strong co-IP"}]}, {"molecule": "B2", "values": [{"measurement": "localization on co-expression of IP3R1-HA^WT and 3F-Bok^WT", "setting": "HEK-3KO cells", "result": "the same localization is maintained, with an increase in Bok expression level"}, {"measurement": "localization, expressed alone", "setting": "HEK-3KO cells", "result": "localize completely to membranes"}]}, {"molecule": "B3", "values": [{"measurement": "localization, expressed alone", "setting": "HEK-3KO cells", "result": "predominantly cytosolic"}]}]}
